≈ marks a conversion by molar mass, not a printed value.
How the values were obtained:
[1] = Octanol-phosphate buffer partition co-efficient, log D of the compound at pH 7.4 after 2 hrs by LC-MS/MS-based shake flask method; type: physicochemical
How it was run: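 Distribution between octanol and water at pH 7.4.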

[2] = Aqueous solubility of the compound in pH 7.4 phosphate buffer measured after 24 hrs by LC-MS/MS-based shake flask method; type: physicochemical
[3] = molecular target: T1, Arachidonate 5-lipoxygenase-activating protein (Homo sapiens, UniProt P20292); assay: Inhibition of [3H]MK0591 binding to human FLAP expressed in […] cell membranes measured after 60 to 80 mins by microbeta scintillation counting method
T1 sequence (P20292 whole entry): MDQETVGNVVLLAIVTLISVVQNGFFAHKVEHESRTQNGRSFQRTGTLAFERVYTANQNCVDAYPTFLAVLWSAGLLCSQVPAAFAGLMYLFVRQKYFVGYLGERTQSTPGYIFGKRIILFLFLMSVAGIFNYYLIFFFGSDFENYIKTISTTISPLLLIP

[4] = molecular target: T2, Arachidonate 5-lipoxygenase-activating protein (Homo sapiens) (UniProt P20292); assay: Inhibition of FLAP in human whole blood assessed as reduction in calcium ionophore-stimulated LTB4 production preincubated for 4 hrs followed by calcium ionophore stimulation and measured after 20 mins by EIA; type: tissue-based
T2 sequence (whole entry): T1 sequence (P20292 whole entry)
How it was run: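 Fresh human whole blood was incubated with compound for 4 h, then stimulated with calcium ionophore, and LTB4 production was measured as the 5-LO pathway read-out. IC50 was also converted to a free value: IC50 × (Fu/100), where Fu = 100 − human plasma protein binding (%).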

[5] = Intrinsic clearance in human hepatocytes assessed per million cells at 1 uM measured after 2 to 60 mins by LC-MS/MS analysis; type: ADME, cell-based, Hepatocyte; conditions: read-out: CLH
[6] = Passive apparent permeability across apical to basolateral side in human Caco2 cells at pH 6.5; type: ADME, cell-based; conditions: Caco-2, pH 6.5
How it was run: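 Passive permeability across Caco-2 monolayers, measured in the A to B direction at pH 6.5.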

[7] = Intrinsic clearance in rat hepatocytes assessed per million cells at 1 uM measured after 2 to 60 mins by LC-MS/MS analysis; type: ADME, cell-based, Hepatocyte; conditions: read-out: CLH
How it was run: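 Rat hepatocyte incubation of the compound; intrinsic clearance measured after incubation.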

[8] = Mutagenicity in Salmonella typhimurium TA98 in presence of rat S9 fraction by Ames test; type: toxicity, subcellular; conditions: salmonella enterica subsp. enterica serovar typhimurium
How it was run: (§1)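 Ames bacterial mutagenicity test in S. typhimurium TA98 and TA100. Run with and without metabolic activation by rat S9 fraction.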

[9] = Mutagenicity in Salmonella typhimurium TA98 in absence of rat S9 fraction by Ames test; type: toxicity; conditions: salmonella enterica subsp. enterica serovar typhimurium; how it was run: as §1
[10] = Mutagenicity in Salmonella typhimurium TA100 in presence of rat S9 fraction by Ames test; type: toxicity, subcellular; conditions: salmonella enterica subsp. enterica serovar typhimurium; how it was run: as §1
[11] = Mutagenicity in Salmonella typhimurium TA100 in absence of rat S9 fraction by Ames test; type: toxicity; conditions: salmonella enterica subsp. enterica serovar typhimurium; how it was run: as §1

Row | logD at 2 h [1] | solubility thermodynamic at 24 h [2] [µM] | IC50 [3] [nM] | fIC50 [4] [nM] | hepatocyte CLint at 1 µM [5] [µL/min/1e6 cells] | Papp A→B [6] [×10⁻⁶ cm/s] | hepatocyte CLint at 1 µM [7] [µL/min/1e6 cells] | SMILES | Activity [8] | Activity [9] | Activity [10] | Activity [11]
1 | 2.9 | 329 (≈ 148 µg/mL) |  | 16 | 4.9 | 9.2 | 8.6 | CCn1ncc(NC(=O)[C@@H]2CCCC[C@H]2C(=O)c2ccc(-c3cc(C)n[nH]3)cc2)c1C(N)=O | Toxic | Toxic | Toxic | Toxic
2 | 2.3 | 402 (≈ 175 µg/mL) |  |  | 6.7 | 0.15 | 14.4 | Cc1cc(-c2ccc(C(=O)[C@@H]3CCCC[C@H]3C(=O)Nc3c(C(N)=O)n[nH]c3C)cc2)[nH]n1 |  |  |  | 

Further lines, the molecule ahead of its results:

Row | SMILES | logD at 2 h [1] | solubility thermodynamic at 24 h [2] [µM] | IC50 [3] [nM] | fIC50 [4] [nM] | hepatocyte CLint at 1 µM [5] [µL/min/1e6 cells] | Papp A→B [6] [×10⁻⁶ cm/s] | hepatocyte CLint at 1 µM [7] [µL/min/1e6 cells] | Activity [8] | Activity [9] | Activity [10] | Activity [11]
3 | Cc1cc(-c2ccc(C(=O)[C@@H]3CCCC[C@H]3C(=O)Nc3cnn(C)c3C(=O)O)cc2)[nH]n1 | 0.2 | 599 (≈ 261 µg/mL) | 17 | 570 | 3.2 | 0.21 |  |  |  |  | 
4 | Cc1cc(-c2ccc(C(=O)[C@@H]3CCCC[C@H]3C(=O)Nc3cn(C)nc3C(N)=O)cc2)[nH]n1 |  |  |  | 22 |  |  |  |  |  |  | 
5 | Cc1cc(-c2ccc(C(=O)[C@@H]3CCCC[C@H]3C(=O)Nc3c(C)nn(C)c3C(N)=O)cc2)n[nH]1 | 2.6 | 399 (≈ 179 µg/mL) | 101 | 8 | < 1 | 1.4 | 5.7 | Toxic | Toxic | Toxic | Toxic
6 | Cc1cc(-c2ccc(C(=O)[C@@H]3CCCC[C@H]3C(=O)Nc3cnn(C)c3C(N)=O)cc2)[nH]n1 | 2.6 | 475 (≈ 206 µg/mL) |  | 13 | 3 | 2.6 | 6.5 | Toxic | Toxic | Toxic | Toxic
